Key:
[1] = molecular target: T1, fluorescein-labeled WIL-FL LC dimer (WIL-FL*) (Homo sapiens, UniProt P01721, K101C); conditions: previous study; cited from earlier work
[2] = molecular target: T1, fluorescein-labeled WIL-FL LC dimer (WIL-FL*); experiment: protease-coupled fluorescence polarization; type: biochemical
[3] = tested on: unlabeled WIL-FL LC dimer; experiment: proteinase K sensitivity assay, single dose; type: biochemical, human; conditions: 10 μM stabilizer
Method in brief: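 Unlabelled WIL-FL LC dimer (2.5 μM) was treated with test compound (10 μM) and proteinase K (50 nM) for 2 h at 37 °C. Remaining intact dimer was quantified by size-exclusion chromatography. Fold protection is the fraction of dimer remaining with compound, corrected for residual dimer in the vehicle (1% DMSO) control. Mean of ≥3 independent replicates ± 1 SD.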

[4] = molecular target: fluorescein-labeled WIL-FL* T46L/F49Y LC dimer (Homo sapiens, UniProt P01721, K101C/T66L); experiment: protease-coupled fluorescence polarization; type: biochemical; conditions: for increased potency compared to stabilizer 1 in the PCFP assays (up to): highest ratio across the two PCFP assays (WIL-FL* and WIL-FL* T46L/F49Y)
fluorescein-labeled WIL-FL* T46L/F49Y LC dimer, sequence (P01721 20-117 T66L/K101C): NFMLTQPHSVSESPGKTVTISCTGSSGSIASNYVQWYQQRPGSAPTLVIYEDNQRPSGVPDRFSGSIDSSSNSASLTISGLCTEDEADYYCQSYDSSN

FL LC dimers = conditions: cited from earlier work

T1 sequence (P01721 20-117 K101C): as the sequence (P01721 20-117 T66L/K101C) above, with L47T counted along it

In the case of `CCN(CC)c1ccc2c(C)c(CCOC(=O)NCc3ccccc3)c(=O)oc2c1` [2-(7-(diethylamino)-4-methyl-2-oxo-2H-chromen-3-yl)ethyl benzylcarbamate], the “improved potency compared to 1 in the PCFP assays” value [1] is listed as “more than ten-fold”.
In the case of `CCN(CC)c1ccc2c(C)c(CCC(=O)NCCc3cccnc3)c(=O)oc2c1` [Compound 11], the “potency increase for WIL-FL* compared to stabilizer 1” value ([2]; ratio of EC50 values) is reported as 2.6 fold, the “increase in fold protection for unlabeled WIL-FL compared to stabilizer 1” value [3] is reported as 0.33 and the “potency increase for WIL-FL* T46L/F49Y compared to stabilizer 1” value ([4]; ratio of EC50 values) is reported as “two-fold”.
In the case of `CCN(CC)c1ccc2c(C)c(CCNC(=O)CCc3ccccc3)c(=O)oc2c1` [Compound 16], the “maximal fluorescence polarization compared to compound 1” value ([2]; PCFP dose-response (Figure S3)) is reported as “lower”.
In the case of `CCN(CC)c1ccc2c(C)c(CCNC(=O)NCc3cccc(-c4c[nH]cn4)c3)c(=O)oc2c1` [Compound 21], the “increased potency compared to stabilizer 1 in the PCFP assays (up to)” value [4] is reported as “up to 56 fold”.
For `CCN(CC)c1ccc2c(C)c(CCNC(=O)NCc3ccc4ccccc4c3)c(=O)oc2c1` [Compound 23], the “increased potency compared to stabilizer 1 in the PCFP assays (up to)” value [4] was ≤ 150 fold.
In the case of `CN(C)c1ccc2nc3ccc(=[N+](C)C)cc-3sc2c1` [methylene blue], the “stabilization of FL LC dimers” value (FL LC dimers) is given as “do not stabilize FL LC dimers”.
For `O=C(O)c1cc(/N=N/c2ccc(S(=O)(=O)Nc3ccccn3)cc2)ccc1O` [sulfasalazine], the “stabilization of FL LC dimers” value (FL LC dimers) is given as “do not stabilize FL LC dimers”.
